In ChEMBL document CHEMBL4014343 (J Med Chem, 2017):
The source made the active and inactive calls. No cut-off for these calls is given here.

Columns and labels:
[1] = target: T1, Insulin-like growth factor 1 receptor (Homo sapiens, UniProt P08069); test: Inhibition of IGF1R (unknown origin)
MCF7 [2] = test: Antiproliferative activity against human MCF7 cells after 3 days by SRB assay; format: functional, cell-based
CDK2/Cyclin A2 [3] = target: T2, CDK2/Cyclin A2 (Homo sapiens, UniProt P24941); test: Inhibition of full length human C-terminal His6-tagged CDK2/N-terminal GST-tagged CyclinA expressed in baculovirus infected sf21 cells after 10 mins in presence of [gamma32P]ATP by beta counting method
[4] = target: T3, Cyclin-dependent kinase 2/cyclin E1 (Homo sapiens, UniProt P24941); test: Inhibition of full length human C-terminal His6-tagged CDK2/N-terminal GST-tagged CyclinE expressed in baculovirus infected sf21 cells after 10 mins in presence of [gamma32P]ATP by beta counting method
[5] = target: T4, Glycogen synthase kinase-3 beta (Homo sapiens, UniProt P49841); test: Inhibition of recombinant GSK3beta (unknown origin) after 10 mins in presence of [gamma32P]ATP by beta counting method
Summary of the method: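 Recombinant kinase with 0.4 μCi [γ-32P]ATP per vial, 10 min at 30 °C; spotted on P81 paper, washed in 0.75% phosphoric acid, counted by β-scintillation. IC50 by linear regression versus solvent control; duplicates, ≥3 independent experiments.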

CDK2/Cyclin A2 [6] = target: T2, CDK2/Cyclin A2; test: Inhibition of CDK2/CyclinA (unknown origin)
[7] = target: T3, Cyclin-dependent kinase 2/cyclin E1; test: Inhibition of CDK2/CyclinE (unknown origin)
[8] = target: Cyclin-dependent kinase 4/cyclin D1 (Homo sapiens, UniProt P11802); test: Inhibition of CDK4/Cyclin D1 (unknown origin)
[9] = target: T1, Insulin-like growth factor 1 receptor; test: Inhibition of IGF1R phosphorylation at Tyr1161 residue in human MCF7 cells at 10 uM after 1 hr by Hoechst 33258 staining based immunohistochemical analysis; format: cell-based
Summary of the method: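 MCF7 treated 1 h (test agent 1 μM; PI3K inhibitor 10 μM; 0.1% DMSO mock), fixed in 4% PFA 15 min, permeabilised/blocked, anti-p-IGF-1R Y1161 (1:200) overnight at 4 °C, Alexa 594 secondary 1 h, nuclei with Hoechst 33258 (1 μg/mL).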

[10] = Antiproliferative activity against human LXFL 529L cells after 3 days by SRB assay; format: functional, cell-based; details: Homo sapiens, LXFL 529L, 72 h
[11] = Solubility of the compound in water by spectrophotometric method; format: physicochemical
Summary of the method: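 Ethanol standard solutions define absorbance maxima; aqueous solubility then quantified spectrophotometrically at that maximum by calibration.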

[12] = target: T1, Insulin-like growth factor 1 receptor; test: Inhibition of IGF1R (unknown origin) by ADP-Glo assay
Summary of the method: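 Isolated IGF-1R activity measured by luminescent ADP-Glo readout per manufacturer's protocol; IC50 from concentration-response (mean ± deviation reported).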

KM12 = test: Growth inhibition of human KM12 cells incubated for 48 hrs by sulforhodamine B assay; format: functional; details: KM12, 48 h
MCF7 [13] = test: Growth inhibition of human MCF7 cells incubated for 48 hrs by sulforhodamine B assay; format: functional; details: MCF7, 48 h
MDA-MB-231 = test: Growth inhibition of human MDA-MB-231 cells incubated for 48 hrs by sulforhodamine B assay; format: functional; details: MDA-MB-231, 48 h
BT-549 = test: Growth inhibition of human BT549 cells incubated for 48 hrs by sulforhodamine B assay; format: functional; details: BT-549, 48 h
[14] = target: T4, Glycogen synthase kinase-3 beta; test: Inhibition of human N-terminal GST/His6-tagged GSK3beta (M1 to T420 residues) expressed in baculovirus infected sf9 cells using RBER-IRStide as substrate by filter binding assay
[15] = target: Cyclin-dependent kinase 5/CDK5 activator 1 (Homo sapiens, UniProt Q00535); test: Inhibition of recombinant human N-terminal GST-tagged CDK5 (M1 to P292 residues)/p35NCK (M1 to R307 residues) expressed in baculovirus infected sf9 cells using RB-CTF as substrate by filter binding assay
Sequence of Cyclin-dependent kinase 5/CDK5 activator 1 (Q00535 whole entry, the tested form may be a part): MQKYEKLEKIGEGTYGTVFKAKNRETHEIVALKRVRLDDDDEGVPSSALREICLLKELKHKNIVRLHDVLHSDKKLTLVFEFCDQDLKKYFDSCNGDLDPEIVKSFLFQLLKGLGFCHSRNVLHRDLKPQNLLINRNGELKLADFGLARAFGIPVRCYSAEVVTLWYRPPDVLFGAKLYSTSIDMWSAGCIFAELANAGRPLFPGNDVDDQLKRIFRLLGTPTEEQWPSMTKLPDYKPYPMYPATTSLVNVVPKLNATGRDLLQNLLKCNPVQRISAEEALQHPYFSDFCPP
Sequence of Cyclin-dependent kinase 5/CDK5 activator 1 (Q15078 whole entry, further chain, the tested form may be a part): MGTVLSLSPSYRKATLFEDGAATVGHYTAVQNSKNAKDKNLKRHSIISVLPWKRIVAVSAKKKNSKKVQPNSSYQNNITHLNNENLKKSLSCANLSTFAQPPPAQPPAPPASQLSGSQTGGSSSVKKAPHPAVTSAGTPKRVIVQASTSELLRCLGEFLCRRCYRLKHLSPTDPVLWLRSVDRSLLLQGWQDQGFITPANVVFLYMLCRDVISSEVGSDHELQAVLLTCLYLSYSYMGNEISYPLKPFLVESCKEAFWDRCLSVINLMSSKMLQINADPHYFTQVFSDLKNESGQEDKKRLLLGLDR

T1 sequence (P08069 31-736 limits assumed): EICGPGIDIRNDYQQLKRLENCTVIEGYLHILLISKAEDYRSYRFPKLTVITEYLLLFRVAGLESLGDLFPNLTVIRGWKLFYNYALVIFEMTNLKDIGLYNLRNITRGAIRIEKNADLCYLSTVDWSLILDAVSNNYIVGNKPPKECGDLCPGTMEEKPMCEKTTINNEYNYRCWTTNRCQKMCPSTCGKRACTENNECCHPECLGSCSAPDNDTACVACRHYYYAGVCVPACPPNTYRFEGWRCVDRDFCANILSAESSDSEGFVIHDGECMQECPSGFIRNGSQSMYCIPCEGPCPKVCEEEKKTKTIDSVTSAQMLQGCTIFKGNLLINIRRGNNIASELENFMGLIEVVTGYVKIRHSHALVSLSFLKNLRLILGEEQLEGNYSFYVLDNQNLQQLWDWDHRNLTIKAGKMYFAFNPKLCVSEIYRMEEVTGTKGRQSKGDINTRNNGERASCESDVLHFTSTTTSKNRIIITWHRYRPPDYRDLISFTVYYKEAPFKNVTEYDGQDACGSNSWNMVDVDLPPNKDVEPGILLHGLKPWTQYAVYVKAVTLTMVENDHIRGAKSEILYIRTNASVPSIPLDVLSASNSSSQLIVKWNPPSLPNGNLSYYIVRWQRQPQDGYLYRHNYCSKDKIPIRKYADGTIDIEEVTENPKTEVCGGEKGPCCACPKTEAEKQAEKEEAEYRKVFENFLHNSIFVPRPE
T1 sequence (P08069 741-1367 limits assumed): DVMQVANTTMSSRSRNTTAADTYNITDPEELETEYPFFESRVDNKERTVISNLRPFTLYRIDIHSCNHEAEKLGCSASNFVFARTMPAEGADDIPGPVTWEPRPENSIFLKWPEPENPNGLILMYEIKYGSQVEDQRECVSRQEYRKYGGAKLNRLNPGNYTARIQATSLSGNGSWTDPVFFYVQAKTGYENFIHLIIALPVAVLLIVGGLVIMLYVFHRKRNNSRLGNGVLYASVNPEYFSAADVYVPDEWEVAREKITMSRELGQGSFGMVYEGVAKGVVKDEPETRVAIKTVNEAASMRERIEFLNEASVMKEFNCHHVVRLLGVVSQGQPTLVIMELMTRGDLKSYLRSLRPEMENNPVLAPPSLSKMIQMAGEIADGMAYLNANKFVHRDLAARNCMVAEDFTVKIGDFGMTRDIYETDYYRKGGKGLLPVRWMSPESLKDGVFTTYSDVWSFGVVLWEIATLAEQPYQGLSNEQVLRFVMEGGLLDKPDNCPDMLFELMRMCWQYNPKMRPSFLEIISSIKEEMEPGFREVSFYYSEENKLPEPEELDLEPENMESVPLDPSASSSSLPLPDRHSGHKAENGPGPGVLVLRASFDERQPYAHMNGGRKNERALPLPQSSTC
T4 sequence (P49841 whole entry): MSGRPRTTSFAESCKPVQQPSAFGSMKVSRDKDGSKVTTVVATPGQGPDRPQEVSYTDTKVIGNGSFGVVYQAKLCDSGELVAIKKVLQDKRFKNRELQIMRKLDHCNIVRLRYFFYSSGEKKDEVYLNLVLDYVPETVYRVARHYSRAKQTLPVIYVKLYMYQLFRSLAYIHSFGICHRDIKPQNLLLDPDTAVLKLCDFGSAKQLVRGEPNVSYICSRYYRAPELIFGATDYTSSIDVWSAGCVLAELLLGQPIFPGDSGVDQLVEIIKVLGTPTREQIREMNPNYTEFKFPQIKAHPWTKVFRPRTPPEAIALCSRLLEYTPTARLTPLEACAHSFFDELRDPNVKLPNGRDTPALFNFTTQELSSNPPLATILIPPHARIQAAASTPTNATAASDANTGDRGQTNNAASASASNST
Sequence of Cyclin-dependent kinase 4/cyclin D1 (P11802 whole entry): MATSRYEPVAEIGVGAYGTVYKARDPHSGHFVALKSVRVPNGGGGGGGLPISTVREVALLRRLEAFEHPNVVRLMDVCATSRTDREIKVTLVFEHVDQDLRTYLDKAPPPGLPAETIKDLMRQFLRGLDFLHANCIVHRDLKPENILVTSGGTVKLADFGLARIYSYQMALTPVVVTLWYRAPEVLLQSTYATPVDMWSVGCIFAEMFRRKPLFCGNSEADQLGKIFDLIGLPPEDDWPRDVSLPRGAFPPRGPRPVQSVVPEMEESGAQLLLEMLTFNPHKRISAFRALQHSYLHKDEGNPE
Sequence of Cyclin-dependent kinase 4/cyclin D1 (P24385 whole entry, further chain): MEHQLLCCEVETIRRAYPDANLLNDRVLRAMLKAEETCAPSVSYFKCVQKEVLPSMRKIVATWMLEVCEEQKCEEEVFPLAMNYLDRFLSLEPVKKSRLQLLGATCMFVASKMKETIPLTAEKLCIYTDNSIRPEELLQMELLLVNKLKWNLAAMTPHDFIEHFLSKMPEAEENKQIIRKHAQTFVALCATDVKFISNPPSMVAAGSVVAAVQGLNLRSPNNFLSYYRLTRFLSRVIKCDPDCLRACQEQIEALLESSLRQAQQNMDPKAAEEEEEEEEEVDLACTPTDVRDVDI

## O=C1Nc2ccccc2/C1=C1/Nc2ccccc2C1=O [INDIRUBIN]
[1]
  IC50: > 1000 µM
MCF7 [2]; Homo sapiens, MCF7, 72 h
  IC50: 9.91 µM
CDK2/Cyclin A2 [3]
  IC50: 2.2 µM
[4]
  IC50: 7.5 µM
[5]
  IC50: 0.6 µM
CDK2/Cyclin A2 [6]
  IC50: 7.5 µM
[7]
  IC50: 2.2 µM
[8]
  IC50: 12 µM

## O=c1cc(N2CCOCC2)oc2c(-c3ccccc3)cccc12
[9]
  inhibition: Active

## CN1CCN(CCO/N=C2/C(=C3/C(=O)Nc4ccccc43)Nc3ccccc32)CC1.Cl
MCF7 [2]; mcf7
  IC50: 0.85 µM
[10]
  IC50: 1.1 µM
[11]
  solubility: > 25 mg/mL
[12]
  IC50: 0.169 µM
KM12
  GI50: 0.08 µM
MCF7 [13]
  GI50: 0.59 µM
MDA-MB-231
  GI50: 2.14 µM
BT-549
  GI50: 3.19 µM

## CN1CCN(CCO/N=C2/C(=C3/C(=O)Nc4cc(Br)ccc43)Nc3ccccc32)CC1
[14]
  IC50: 0.005 µM
[15]
  IC50: 0.5 µM
